Env fusion inh: inhibitors of HIV Env-mediated cell fusion; HeLa-JRFL Env/CEM21 cell fusion, luciferase; inhibition, % at 12.3 µM; 360,000 tested, 1.1% active;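 active means mean replicate inhibition score of at least 50 and every replicate individually at or above 50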;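 further: 0% = plate neutral controls and 100% = maraviroc near 300 nM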
FGF22 binding: binders of recombinant human FGF22 by thermal shift. AID 651658. SYPRO orange fluorescence; percent of sucrose octasulfate shift, DMSO zero. Q9HCT0. activity (Tm shift, normalised), % at 9.99 µM. 340,000 tested, 1.5% active;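 active means mean Tm shift, scaled 0 neutral to 100 positive control, at about 1.3% or above, every replicate too, limit read from the data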
ERAP1 inh: inhibitors of human ERAP1 aminopeptidase; Q9NZ08; recombinant ERAP1, Leu-AMC fluorescence, 60 min; inhibition, % at 10.7 µM; 340,000 tested, 0.15% active; AID 652197;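 active means mean replicate inhibition of at least 30%, or all replicates individually reaching that 30% level; inactive means mean below 30% and not every replicate reaching it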;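 further: 0% = neutral control wells and 100% = L-leucinethiol positive control wells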
Target sequence (Q9NZ08 whole entry, looked up): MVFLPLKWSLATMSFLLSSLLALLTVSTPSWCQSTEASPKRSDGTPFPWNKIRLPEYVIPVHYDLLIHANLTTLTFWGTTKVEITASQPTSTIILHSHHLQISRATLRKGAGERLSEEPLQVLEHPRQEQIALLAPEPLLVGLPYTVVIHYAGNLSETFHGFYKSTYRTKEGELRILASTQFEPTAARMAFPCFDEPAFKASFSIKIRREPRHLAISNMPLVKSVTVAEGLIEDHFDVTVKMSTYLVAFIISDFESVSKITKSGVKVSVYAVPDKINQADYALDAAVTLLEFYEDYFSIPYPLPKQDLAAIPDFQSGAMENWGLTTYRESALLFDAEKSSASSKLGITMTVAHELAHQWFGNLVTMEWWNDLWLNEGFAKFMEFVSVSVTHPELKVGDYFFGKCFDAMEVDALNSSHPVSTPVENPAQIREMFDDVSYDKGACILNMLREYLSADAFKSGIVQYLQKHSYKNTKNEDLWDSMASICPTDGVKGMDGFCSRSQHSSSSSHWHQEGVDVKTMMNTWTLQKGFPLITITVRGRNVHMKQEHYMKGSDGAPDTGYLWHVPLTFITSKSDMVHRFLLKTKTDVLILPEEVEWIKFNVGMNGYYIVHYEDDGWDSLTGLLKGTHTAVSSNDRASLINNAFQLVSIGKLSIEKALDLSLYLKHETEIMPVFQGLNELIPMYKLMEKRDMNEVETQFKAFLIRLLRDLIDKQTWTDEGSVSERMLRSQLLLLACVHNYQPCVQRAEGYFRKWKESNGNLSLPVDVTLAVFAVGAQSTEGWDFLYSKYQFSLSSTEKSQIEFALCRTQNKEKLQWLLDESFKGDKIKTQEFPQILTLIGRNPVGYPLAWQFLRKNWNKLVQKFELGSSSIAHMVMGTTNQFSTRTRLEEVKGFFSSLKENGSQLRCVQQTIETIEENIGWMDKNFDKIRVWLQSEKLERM
Cneo AK release: Cryptococcus neoformans lysis via adenylate kinase release; C. neoformans lysis, adenylate kinase release luminescence, 4 h; normalised: neutral wells 0, clomiphene wells 100; lysis activity, % at 15 µM; 360,000 tested, 0.2% active;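 active means mean lysis activity across replicates of at least 80%, whatever share of replicates individually reach that level; inactive means mean lysis activity below 80%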
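Schedule: static 4 h at 37 °C with compound, 1 h detection; system: C. neoformans cells; benchmarks: Clomiphene as positive control; buffer or medium: fresh YPD medium; measure: luminescence rise reflecting yeast cell lysis; measured by: luminescent adenylate kinase detection reagent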
Ecoli rRNA inh: selective bacterial rRNA inhibition in E. coli; 350,000 tested, 1.6% active; GFP signal change (wild-type ribosome), % (concentration not given with the values); E. coli WT GFP vs humanized-ribosome RFP mutants, fluorescence, 24 h; active compounds read low; DMSO median 0, no signal -100; AID 720706;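 active means significant combined selectivity score with lowered wild-type GFP, culture density cut under 30%, mutant RFP and density less affected; inactive means any of these conditions unmet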
PGC1a acetyl inh: PGC1a acetylation modulation, inhibitor mode; U2OS PGC1a acetylation, AlphaScreen anti-acetyl-lysine; with virally co-expressed GCN5 acetyltransferase; inhibition, % at 15.6 µM; 350,000 tested, 0.17% active; AID 651687;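 active means every replicate shows inhibition of at least 40%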;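 further: 0% = neutral control wells and 100% = positive control wells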
* hit, by the source's call; ? = inconclusive; . = not tested or not shown; [ ] = remark or other dose. Hits are enriched below; roughly 3.5% of the tested compounds scored in any of these assays.

SMILES | Env fusion inh | FGF22 binding | ERAP1 inh | Cneo AK release | Ecoli rRNA inh | PGC1a acetyl inh
CC1CCCCN1C(=O)COC(=O)c1ccc2ccccc2n1 (stereo not given) | -14 | 0 | -2 | -1 | 1 | .
CCC(=NOCc1ccccc1)C(=O)NNS(=O)(=O)c1ccc(C)cc1 | 57* | 0 | 0 | -5 | 0 | -7
O=C(CCCCCNc1nc(=S)[nH]c2ccccc12)NCCc1ccc(Cl)cc1 | 14 | 1 | -1 | . | 2 | -17
CCOC(=O)C1C(c2cccc([N+](=O)[O-])c2)C2C(=O)NN=C2CC1(C)O (stereo not given) | -8 | 43* | 4 | . | 20 | .
O=C(NNS(=O)(=O)c1ccc(Br)cc1)C1CCCCC1 | -2 | 43* | 0 | . | -2 | 7
CCCCCC(=O)NNC(=S)NC(=O)c1ccccc1[N+](=O)[O-] | 6 | 0 | 5 | . | -32* | .
COc1ccc(-c2nc(NC(=O)C3CCN(c4nc5ccccc5o4)CC3)sc2C)cc1 | 67* | . | . | 0 | . | -16
COc1ccc([Si](C)(C)[C@H]2[C@H](CCO)O[C@@]3(C(=O)N(Cc4cccc(NC(=O)[C@H](C)O)c4)c4ccccc43)[C@@H]2C)cc1 | ? | 2.9* | 1 | 38 | . | -16
O=C(CSc1ncc(-c2ccccc2)[nH]1)Nc1cccc(O)c1 | . | 0 | -2 | -2 | -26 | -8
Cc1sc(NC(=O)CCCC(=O)O)c(C(N)=O)c1-c1ccccc1 | 19 | 43* | 0 | . | -5 | .
COc1ccc(NC(=O)Nc2cccc3c2O[C@H](CN(C)CC2CC2)[C@@H](C)CN([C@H](C)CO)C3=O)cc1 | -3[16.7 µM] | -1 | 1 | 27 | 0 | 6
C[C@H](O)C#Cc1cnc2c(c1)C(=O)N([C@H](C)CO)C[C@H](C)[C@@H](CN(C)C(=O)c1ccccc1F)O2 | -21[16.7 µM] | 0 | 1 | -14 | 0 | -17
NC(=S)NN=C1CCCCCCCCCC1 | . | 0 | -1 | 5 | -7 | -9
CC(C)N(Cc1cnn(C)c1)C(=O)C1CCC(=O)N(CCc2cccc(F)c2)C1 (stereo not given) | -15 | 0 | 2 | 2 | 0 | -10
C[C@@H]1CN([C@@H](C)CO)C(=O)c2cccc(NC(=O)Nc3ccc(C(F)(F)F)cc3)c2O[C@H]1CN(C)Cc1ccc(Oc2ccccc2)cc1 | 69*[16.7 µM] | 0 | -3 | -1 | -3 | -4
COCCn1c(Cc2cccn2C)nnc1SCC(=O)NCc1ccc2c(c1)OCO2 | -58 | 44* | -4 | . | . | -6
CN(Cc1ccc(Br)cc1)C(=O)CCN1C(=O)c2cccc([N+](=O)[O-])c2C1=O | 7 | 0 | 0 | 0 | 3 | .
COc1ccccc1CCNC(=O)CSc1ccc(-c2ccco2)nn1 | -62 | 0 | -2 | . | -1 | 12
COc1ccc(S(=O)(=O)n2nc(OC(=O)c3cccs3)cc2N)cc1 | 23 | . | . | -2 | . | 1
C=CCn1c(SCC(=O)N2CC(C)OC(C)C2)nnc1-c1ccncc1 (stereo not given) | -1 | 0 | 49* | -1 | 11 | -3
O=C1CN(C(=O)COC(=O)CCCOc2ccccc2)c2ccccc2N1 | -6 | 0 | -1 | 2 | 12 | .
C[C@@H]1CN([C@H](C)CO)C(=O)Cc2cc(NS(=O)(=O)c3ccc(F)cc3)ccc2O[C@@H]1CN(C)Cc1ccc(C(=O)Nc2ccccc2N)cc1 | . | 0 | -2 | . | -4 | -6
O=C(NCc1ccc2c(c1)OCO2)c1cc2c(s1)CSC2 | 61* | 0 | 1 | 3 | -8 | .
Cc1cc(C)c(S(=O)(=O)c2c(C)cccc2C)c(OCC(C)C)n1 | 78* | . | . | -2 | . | .
COc1ccccc1/C=C/C=N/NC(=O)CCn1cnc2ccccc21 | 12 | 0 | 3 | -3 | -35* | -6
SMILES | Env fusion inh | FGF22 binding | ERAP1 inh | Cneo AK release | Ecoli rRNA inh | PGC1a acetyl inh
O=C(C[n+]1cc(-c2ccccc2)n2c1CCC2)OCc1ccccc1 | 10 | . | . | . | . | .
O=S1(=O)CC(O)C(O)CS1 (stereo not given) | 6 | 0 | 65* | . | . | .
Cc1ccc(C2CC2c2n[nH]c(=S)n2-c2ccc(C)cc2)cc1 (stereo not given) | . | 0 | 1 | 17 | -53 | 12
C[C@@H]1CN([C@@H](C)CO)C(=O)c2cccc(NC(=O)c3ccncc3)c2O[C@H]1CN(C)Cc1ccc(C(=O)O)cc1 | . | 0 | -2 | -6 | 3 | 1
O=C(CN1CCc2ccccc21)NCc1ccccc1Cl | 18 | . | . | . | . | .
C[C@@H]1CN([C@@H](C)CO)C(=O)Cc2cc(NC(=O)CCN3CCOCC3)ccc2O[C@H]1CN(C)C(=O)Nc1ccc(C(F)(F)F)cc1 | 4[16.7 µM] | 0 | 0 | 0 | -5 | 5
Cc1ccc(C(=O)O)cc1-c1ccc(/C=C2\SC(=O)N(CC(=O)Nc3ccccc3)C2=O)o1 | 1 | 0 | 2 | -1 | 6 | 2
Cc1ccc(OCCOc2cccc3ccc(C)nc23)c([N+](=O)[O-])c1 | 7 | 1 | 0 | 0 | -21* | .
COc1ccc(CNC(=S)Nc2ccccc2)cc1Cl | 3 | 0 | 1 | 28 | -21 | 0
CC(C)NC(=O)C1CCN(C2CCN(CC3CC=CCC3)CC2)CC1 (stereo not given) | -46 | . | 3 | . | 8 | .
CNC(=O)c1c(C)noc1C | -8 | 0 | -1 | . | 13 | -8
Cc1ccc(S(=O)(=O)N(C)C[C@@H]2Oc3c(NC(=O)NC(C)C)cccc3C(=O)N([C@H](C)CO)C[C@@H]2C)cc1 | . | 0 | -1 | 53 | -6 | -5
CCOc1ccc(OCc2ccc(C(=O)NN)o2)cc1 | -27 | 0 | . | . | -13 | .
CCCCCCN1C[C@H](O)[C@@H](n2cc(C3CC3)nn2)C[C@@H]1c1ccccc1 | -125 | 0 | -5 | 2 | -16* | 0
O=C(c1ccc(Cl)cc1[N+](=O)[O-])N1CCc2ccccc2C1 | 0 | 43* | -6 | . | -8 | 4
CC(OC(=O)C1=Cc2ccccc2OC1)C(=O)NCC1CCCO1 (stereo not given) | -1 | 1.9* | 9 | 0 | 2 | -11
C[C@@H]1CN([C@H](C)CO)C(=O)c2cccc(NC(=O)C3CC3)c2O[C@H]1CN(C)Cc1ccc(C(=O)O)cc1 | -13[16.7 µM] | 0 | -4 | 97* | 3 | 13
CCOC=C1C(=O)N(C(C)=O)c2cc(OC)c(OC)cc21 | 2 | 43* | 3 | 1 | 2 | -10
CCOC(=O)C1=CCC(c2cccs2)N(S(=O)(=O)c2ccc(C)cc2)C1 (stereo not given) | 4 | 1 | -5 | -2 | -18 | -41
Cc1[nH]c2ccccc2c1/C=C(\C#N)C(=O)NCC1CCCO1 (stereo not given) | -19 | 0 | -6 | . | -23* | .
OCc1ccccc1-c1cnc2cccnn12 | -10 | 55* | 6 | -1 | 5 | .
CN(C)c1ccc(/C=C/C(=O)c2ccc(O)cc2)cc1 | -292 | 1 | 5 | . | -37 | -16
Cc1cc(OCC(=O)NCc2cccnc2)c2c(C)c(Cc3ccccc3)c(=O)oc2c1 | -8 | 0 | 0 | 10 | 10 | -10

Screening results: PubChem, Broad Institute
